# Published values collected from several papers.
# ADORA2B: Adenosine receptor A2b (ADORA2B, Homo sapiens, UniProt P29275)
# CFTR: Cystic fibrosis transmembrane conductance regulator (CFTR, Homo sapiens, UniProt P13569)
# PKN3: Serine/threonine-protein kinase N3 (PKN3, Homo sapiens, UniProt Q6P5Z2)
Structure (SMILES),target,test,setting,inhibition
CC(C)N1CCCn2c1nc1c2c(=O)n(C)c(=O)n1C,ADORA2B,"ligand displacement, radioligand","10 µM, cell membranes",-4%
COc1cc(NC(C)=O)c(Cl)cc1C(=O)Nc1nccs1,ADORA2B,cell-free assay,10 µM,-34.6%
CC(C)CN1CCCn2c1nc1c2c(=O)n(C)c(=O)n1C,ADORA2B,"ligand displacement, radioligand","10 µM, cell membranes",5%
CC(=NNC(=O)C(=O)Nc1ccc2ccccc2c1)c1cc(Br)c(O)c(Br)c1O,CFTR,"ion current, inhibitor",50 µM,95%
CN(C)C1CCN(CC#Cc2nn(C3CCCC3)c3nc(NCc4ccccc4)ncc23)C1 (centres unmarked),"Dual specificity protein kinase CLK2 (CLK2, Homo sapiens, UniProt P49760)","enzyme activity, inhibitor, FRET",10 µM,33%
CCN(c1cc(C#CCN2CCOCC2)cc(C(=O)NCc2c(C)cc(C)[nH]c2=O)c1C)[C@H]1CC[C@H](N(C)CCOC)CC1,"Histone-lysine N-methyltransferase, H3 lysine-79 specific (DOT1L, Homo sapiens, UniProt Q8TEK3)","enzyme activity, inhibitor",1 µM,1%
Cn1cnc(Br)c1C1=CN(c2ncnc3[nH]cnc23)CCS1,PKN3,"enzyme activity, inhibitor, radiometric",50 nM,29.2%
CC(/C=C/C(=O)NO)=C\[C@@H](C)C(=O)c1ccc(N(C)C)cc1,"Histone deacetylase 11 (HDAC11, Homo sapiens, UniProt Q96DB2)","enzyme activity, inhibitor, fluorescence",20 µM,< 50%
O=C(CNc1cccc2ccccc12)NN=Cc1cc(Br)c(O)c(Br)c1,CFTR,"ion current, inhibitor",50 µM,87%
CC(=O)c1nn(CC(=O)N2C[C@H](F)C[C@H]2C(=O)Nc2cccc(Br)n2)c2ccc(-c3cnc(C)nc3)cc12,"Chymase (CMA1, Homo sapiens, UniProt P23946)","enzyme activity, inhibitor",10 µM,-1.2%
O=C(c1ccc(Cl)cc1)N(Cc1ccccc1)C1CCCCC1,ADORA2B,cell-free assay,10 µM,-5.4%
CCCCCN1CCCn2c1nc1c2c(=O)n(C)c(=O)n1C,ADORA2B,"ligand displacement, radioligand","10 µM, cell membranes",-3%
O=C(NN=Cc1cc(Br)c(O)c(Br)c1)C(=O)Nc1ccc2ccccc2c1,CFTR,"ion current, inhibitor",50 µM,80%
CCC(C)N1CCCn2c1nc1c2c(=O)n(C)c(=O)n1C (centres unmarked),ADORA2B,"ligand displacement, radioligand","10 µM, cell membranes",-9%
CC(C)OC(=O)NC(C)(C)c1csc(-c2ccc(F)cc2)n1,"N-terminal Xaa-Pro-Lys N-methyltransferase 1 (Homo sapiens, UniProt Q9BV86)","enzyme activity, inhibitor, fluorescence",100 µM,< 50%
Oc1cccc(Nc2nc(-c3ccc(F)cc3F)cs2)c1,ADORA2B,cell-free assay,10 µM,-11.9%
CCN1CCCn2c1nc1c2c(=O)n(C)c(=O)n1C,ADORA2B,"ligand displacement, radioligand","10 µM, cell membranes",12%
O=C(CNc1ccc(Cl)cc1)NN=Cc1cc(Br)c(O)c(Br)c1O,CFTR,"ion current, inhibitor",50 µM,91%
Cn1cncc1C1=CN(c2ncnc3[nH]cnc23)CCS1,PKN3,"enzyme activity, inhibitor, radiometric",50 nM,18.6%
COCCOc1ccc(N2CCN(CCn3ncc4c3nc(N)n3nc(-c5ccco5)nc43)CC2)cc1,ADORA2B,"ligand displacement, radioligand","10 µM, cell membranes",25%
CCOC(=O)C1=C(C)NC(c2ccccc2)=C(C(=O)OCc2ccccc2)C1C#Cc1ccccc1 (centres unmarked),"Adenosine receptor A1 (Mus musculus, UniProt Q60612)","ligand displacement, radioligand","10 µM, cell membranes",0%
CC(Nc1ccc2ccccc2c1)C(=O)NN=Cc1cc(Br)c(O)c(Br)c1O (centres unmarked),CFTR,"ion current, inhibitor",50 µM,91%
C=CCN1CCCn2c1nc1c2c(=O)n(C)c(=O)n1C,ADORA2B,"ligand displacement, radioligand","10 µM, cell membranes",6%
